Reference: ChEMBL document CHEMBL1255538, “Synthesis and molecular docking study of novel coumarin derivatives containing 4,5-dihydropyrazole moiety as potential antitumor agents” (Bioorg Med Chem Lett, 2010)
In brackets after ≈: the same amount, converted by molar mass.

How the values were obtained:
PC-3 = experiment: Cytotoxicity against human PC3 cells after 48 hrs by MTT assay; assay type: functional, cell-based
Summary of the method: (§1)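 Tumour cells grown to log phase in RPMI 1640 with 10% FBS, seeded at 3 × 10⁴ cells/mL, preincubated 24 h at 37 °C, 5% CO₂. Test samples at pre-set concentrations were added to 6 wells, with 5-fluorouracil as positive reference, for 48 h. MTT was then added for 4 h, formazan was dissolved in DMSO and absorbance read at 570 nm. IC50 from three experiments in triplicate, mean ± SD.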

[1] = molecular target: DNA polymerase I, thermostable (Thermus aquaticus, UniProt P19821); experiment: Inhibition of Taq polymerase
Summary of the method: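 Taq polymerase inhibition was monitored alongside the modified TRAP assay to detect interference with the amplification step. IC50 was the concentration giving 50% Taq polymerase inhibition.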

[2] = molecular target: Telomerase reverse transcriptase (Homo sapiens, UniProt O14746); experiment: Inhibition of telomerase in human SGC7901 cells by TRAP assay; assay type: cell-based, SGC-7901
Summary of the method: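 Modified TRAP assay using SGC-7901 cell extract as the telomerase source. IC50 taken from three experiments in triplicate, mean ± SD.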

A-431 = experiment: Cytotoxicity against human A431 cells after 48 hrs by MTT assay; assay type: functional, cell-based; summary of the method: as §1
SGC-7901 [3] = experiment: Cytotoxicity against human SGC7901 cells after 48 hrs by MTT assay; assay type: functional, cell-based; summary of the method: as §1
SGC-7901 [4] = experiment: Selectivity index, ratio of IC50 for Taq polymerase to IC50 for telomerase in human SGC7901 cells; assay type: cell-based
Summary of the method: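 Ratio of the concentration giving 50% Taq polymerase inhibition to the concentration giving 50% telomerase inhibition. Telomerase was measured by modified TRAP with SGC-7901 cell extract.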

[5] = Homo sapiens, PC-3, 48 h, read-out: IC50
[6] = Homo sapiens, A-431, 48 h, read-out: IC50
[7] = Homo sapiens, SGC-7901, 48 h, read-out: IC50

Chain of Telomerase reverse transcriptase (O14746 whole entry): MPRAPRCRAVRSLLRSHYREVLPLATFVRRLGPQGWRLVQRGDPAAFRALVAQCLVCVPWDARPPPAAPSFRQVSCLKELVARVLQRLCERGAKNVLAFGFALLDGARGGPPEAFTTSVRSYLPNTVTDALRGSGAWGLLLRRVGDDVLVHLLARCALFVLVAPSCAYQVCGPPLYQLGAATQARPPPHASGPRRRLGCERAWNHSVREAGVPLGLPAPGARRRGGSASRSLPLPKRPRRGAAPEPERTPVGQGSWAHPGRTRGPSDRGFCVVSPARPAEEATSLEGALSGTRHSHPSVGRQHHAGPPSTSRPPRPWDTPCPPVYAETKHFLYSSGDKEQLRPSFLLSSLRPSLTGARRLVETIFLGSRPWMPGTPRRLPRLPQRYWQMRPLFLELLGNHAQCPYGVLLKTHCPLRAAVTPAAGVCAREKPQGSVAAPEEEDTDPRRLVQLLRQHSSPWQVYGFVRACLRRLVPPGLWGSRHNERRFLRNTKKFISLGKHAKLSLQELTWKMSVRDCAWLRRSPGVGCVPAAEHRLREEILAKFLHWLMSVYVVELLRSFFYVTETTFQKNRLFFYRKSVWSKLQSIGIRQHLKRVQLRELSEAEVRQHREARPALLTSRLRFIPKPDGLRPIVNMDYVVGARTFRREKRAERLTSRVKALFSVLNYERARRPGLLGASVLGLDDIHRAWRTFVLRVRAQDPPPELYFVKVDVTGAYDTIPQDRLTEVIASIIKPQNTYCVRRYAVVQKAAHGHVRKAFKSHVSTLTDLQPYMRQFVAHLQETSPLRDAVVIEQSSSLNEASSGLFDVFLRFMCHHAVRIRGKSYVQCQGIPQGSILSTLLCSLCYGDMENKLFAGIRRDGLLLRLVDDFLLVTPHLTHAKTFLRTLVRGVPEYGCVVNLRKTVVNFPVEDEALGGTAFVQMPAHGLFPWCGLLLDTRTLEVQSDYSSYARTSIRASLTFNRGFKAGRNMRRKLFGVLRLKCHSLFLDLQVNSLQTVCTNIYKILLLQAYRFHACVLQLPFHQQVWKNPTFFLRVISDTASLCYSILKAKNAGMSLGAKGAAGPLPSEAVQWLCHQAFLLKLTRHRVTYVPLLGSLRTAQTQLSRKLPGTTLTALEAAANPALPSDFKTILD
Chain of DNA polymerase I, thermostable (P19821 whole entry): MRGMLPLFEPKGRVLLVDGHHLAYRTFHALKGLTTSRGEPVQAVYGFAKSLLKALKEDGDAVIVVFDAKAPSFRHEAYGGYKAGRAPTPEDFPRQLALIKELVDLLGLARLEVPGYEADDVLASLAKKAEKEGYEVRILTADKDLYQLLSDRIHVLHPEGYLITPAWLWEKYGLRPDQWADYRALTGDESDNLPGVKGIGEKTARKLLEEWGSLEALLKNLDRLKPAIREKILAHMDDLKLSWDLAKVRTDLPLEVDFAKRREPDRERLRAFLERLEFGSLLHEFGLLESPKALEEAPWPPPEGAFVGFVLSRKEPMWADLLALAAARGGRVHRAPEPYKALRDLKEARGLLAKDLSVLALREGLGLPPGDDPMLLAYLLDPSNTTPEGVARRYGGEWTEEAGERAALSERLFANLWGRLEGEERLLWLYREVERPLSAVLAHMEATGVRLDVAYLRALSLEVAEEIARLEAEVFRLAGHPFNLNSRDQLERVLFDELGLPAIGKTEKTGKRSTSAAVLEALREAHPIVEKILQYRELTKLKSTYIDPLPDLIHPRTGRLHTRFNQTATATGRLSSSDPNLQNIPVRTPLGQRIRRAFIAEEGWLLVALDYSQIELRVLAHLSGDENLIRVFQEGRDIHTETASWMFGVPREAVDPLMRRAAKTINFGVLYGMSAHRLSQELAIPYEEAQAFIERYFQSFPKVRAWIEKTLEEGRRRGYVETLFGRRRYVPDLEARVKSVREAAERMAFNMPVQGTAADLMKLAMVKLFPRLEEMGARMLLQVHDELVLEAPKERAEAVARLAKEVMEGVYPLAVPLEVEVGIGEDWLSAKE

SMILES	IC50 (PC-3; [5]) [µg/mL]	IC50 [1]	IC50 ([2]; sgc-7901)	IC50 (A-431; a-431)	IC50 (SGC-7901 [3]; sgc-7901)	IC50 (PC-3; pc-3)	IC50 ([1]; read-out: IC50) [µM]	IC50 ([2]; read-out: IC50) [µM]	IC50 (A-431; [6]) [µg/mL]	Selectivity Index (SGC-7901 [4])	IC50 (SGC-7901 [3]; [7]) [µg/mL]
CC1=NN(C=O)C(c2ccccc2O)C1 (centres undefined)	65.1 (≈ 319 µM)	Not Active	Not Active	Not Active	Not Active						
COc1ccc(/C=C/C(=O)c2cc3ccccc3oc2=O)cc1		Not Active	Not Active	Not Active	Not Active	Not Active					
CC(=O)N1N=C(c2cc3ccccc3oc2=O)CC1c1ccc(O)cc1 (centres undefined)	58.7 (≈ 169 µM)						58.5	29.1	73 (≈ 209 µM)	2	35.9 (≈ 103 µM)
O=c1[nH]cc(F)c(=O)[nH]1 [FLUOROURACIL]	2.48 (≈ 19.1 µM)								2.17 (≈ 16.7 µM)		
CC(=O)N1N=C(c2cc3ccccc3oc2=O)CC1c1ccccc1 (centres undefined)	40.2 (≈ 121 µM)						6	2	51.7 (≈ 156 µM)	3	2.69 (≈ 8.09 µM)
CC(=O)N1N=C(c2cc3c(Br)cccc3oc2=O)CC1c1ccccc1 (centres undefined)	58.1 (≈ 141 µM)						4	1.8	48.1 (≈ 117 µM)	2.2	28.9 (≈ 70.3 µM)
CC(=O)N1N=C(c2cc3ccccc3oc2=O)CC1c1ccc(Cl)cc1Cl (centres undefined)	46.7 (≈ 116 µM)						20.7	9.6	68.7 (≈ 171 µM)	2.1	39.9 (≈ 99.5 µM)
COc1ccc(C2CC(c3cc4ccccc4oc3=O)=NN2C(C)=O)cc1 (centres undefined)		Not Active				Not Active		36.7	68.7 (≈ 190 µM)		48.7 (≈ 134 µM)
CC[n+]1c(-c2ccccc2)c2cc(N)ccc2c2ccc(N)cc21 [HOMIDIUM BROMIDE]								2.5			
CC(=O)N1N=C(c2cc3ccccc3oc2=O)CC1c1ccccc1Cl (centres undefined)	55.1 (≈ 150 µM)						16.8	6.5	50.6 (≈ 138 µM)	2.6	29.9 (≈ 81.6 µM)
CC(=O)N1N=C(c2cc3c(Br)cccc3oc2=O)CC1c1ccc(O)cc1 (centres undefined)	38.8 (≈ 90.7 µM)						10	4	68.3 (≈ 160 µM)	2.5	22.3 (≈ 52.3 µM)
